# Assay results as given in ChEMBL document CHEMBL1123756, “Cardiotonic agents. 5. 1,2-Dihydro-5-[4-(1H-imidazol-1-yl)phenyl]-6-methyl-2-oxo-3- pyridinecarbonitriles and related compounds. Synthesis and inotropic activity” (J Med Chem, 1987).
# Tests used:
# Canis familiaris [1] = experiment: Mean arterial blood pressure (MABP) in an acutely instrumented anesthetized dog model at 1 mg/kg intravenous dose; format: functional, Canis lupus familiaris
# How it was run: (§1)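 Adult mongrel dogs of either sex, anesthetized with pentobarbital 35 mg/kg IV and maintained by infusion at 5 mg/kg per h. Control data collected for 30 min. Drug given IV in saline (or dilute HCl/NaOH diluted with saline), 0.1 mL/kg over 1 min. Ascending doses, usually half-log apart, 10-30 min between doses, one compound per dog. Recorded LV dP/dtmax, heart rate and aortic pressure as % change from control.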
# Canis familiaris [2] = experiment: Myocardial contractility in an acutely instrumented anesthetized dog model at 0.001 mg/kg intravenous dose; format: functional, Canis lupus familiaris, Myocardium; how it was run: as §1
# Canis familiaris [3] = experiment: Heart rate (HR) in an acutely instrumented anesthetized dog model at 0.03 mg/kg intravenous dose; format: functional, Canis lupus familiaris; how it was run: as §1
# Canis familiaris [4] = experiment: Myocardial contractility in an acutely instrumented anesthetized dog model at […] intravenous dose; format: functional, Canis lupus familiaris, Myocardium
# Canis familiaris [5] = experiment: Heart rate (HR) in an acutely instrumented anesthetized dog model at 0.1 mg/kg intravenous dose; format: functional, Canis lupus familiaris; how it was run: as §1
# Canis familiaris [6] = experiment: Change from control in mean arterial blood pressure (MABP) in an acutely instrumented anesthetized dog model at […] intravenous dose
# Canis familiaris [7] = experiment: Heart rate (HR) in an acutely instrumented anesthetized dog model at […] intravenous dose; format: functional, Canis lupus familiaris
# Canis familiaris [8] = experiment: Heart rate (HR) in an acutely instrumented anesthetized dog model at 0.01 mg/kg intravenous dose; format: functional, Canis lupus familiaris; how it was run: as §1
# Canis familiaris [9] = experiment: Mean arterial blood pressure (MABP) in an acutely instrumented anesthetized dog model at 0.01 mg/kg intravenous dose; format: functional, Canis lupus familiaris; how it was run: as §1
# Canis familiaris [10] = experiment: Heart rate (HR) in an acutely instrumented anesthetized dog model at 1 mg/kg intravenous dose; format: functional, Canis lupus familiaris; how it was run: as §1
# Canis familiaris [11] = experiment: Mean arterial blood pressure (MABP) in an acutely instrumented anesthetized dog model at 0.03 mg/kg intravenous dose; format: functional, Canis lupus familiaris; how it was run: as §1
# Canis familiaris [12] = experiment: Myocardial contractility in an acutely instrumented anesthetized dog model at 0.01 mg/kg intravenous dose; format: functional, Canis lupus familiaris, Myocardium; conditions: dose 0.1 mg/kg, in the assay text read “0.1 mg/kg” for “0.01 mg/kg”; how it was run: as §1
# Canis familiaris [13] = experiment: Myocardial contractility in an acutely instrumented anesthetized dog model at 1 mg/kg intravenous dose; format: functional, Canis lupus familiaris, Myocardium; how it was run: as §1
# Canis familiaris [14] = experiment: Myocardial contractility in an acutely instrumented anesthetized dog model at 0.03 mg/kg intravenous dose; format: functional, Canis lupus familiaris, Myocardium; how it was run: as §1
# Canis familiaris [15] = experiment: Mean arterial blood pressure (MABP) in an acutely instrumented anesthetized dog model at 0.1 mg/kg intravenous dose; format: functional, Canis lupus familiaris; how it was run: as §1
# Canis familiaris [16] = experiment: Myocardial contractility in conscious dog model after 34-40 minutes at […] oral administration, activity >3 hr (p<0.05); format: functional, Canis lupus familiaris, Myocardium
# Canis familiaris [17] = experiment: Myocardial contractility in conscious dog model after 34-40 minutes at 0.1 mg/kg oral administration, range 5-10; format: functional, Canis lupus familiaris, Myocardium
# How it was run: (§2)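 Conscious, fasted adult mongrel dogs with surgically implanted devices for ECG, aortic pressure and flow, and LV pressure. Drug given by gavage as a solution or suspension, in single or multiple doses. Contractility recorded as % increase 34-40 min after dosing, with duration of response noted. Mean ± SEM; Student's t test, p < 0.05.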
# Canis familiaris [18] = experiment: Heart rate (HR) in an acutely instrumented anesthetized dog model at 0.003 mg/kg intravenous dose; format: functional, Canis lupus familiaris; how it was run: as §1
# Canis familiaris [19] = experiment: Mean arterial blood pressure (MABP) in an acutely instrumented anesthetized dog model at 0.003 mg/kg intravenous dose; format: functional, Canis lupus familiaris; how it was run: as §1
# Canis familiaris [20] = experiment: Myocardial contractility in conscious dog model after 34-40 minutes at 1 mg/kg oral administration, activity >4 hr; format: functional, Canis lupus familiaris, Myocardium; how it was run: as §2
# Canis familiaris [21] = experiment: Heart rate (HR) in an acutely instrumented anesthetized dog model at 0.001 mg/kg intravenous dose; format: functional, Canis lupus familiaris; how it was run: as §1
# Canis familiaris [22] = experiment: Mean arterial blood pressure (MABP) in an acutely instrumented anesthetized dog model at 0.001 mg/kg intravenous dose; format: functional, Canis lupus familiaris; how it was run: as §1
# Canis familiaris [23] = experiment: Myocardial contractility in conscious dog model after 34-40 minutes at 1 mg/kg oral administration, activity 3-4 hr (p<0.05); format: functional, Canis lupus familiaris, Myocardium; how it was run: as §2
# [24] = dose 0.01 mg/kg, in the assay text read “0.01 mg/kg” for “0.001 mg/kg”
Structure (SMILES),MABP change from control (Canis familiaris [1]),Change from Control (LV dp/dt) (Canis familiaris [2]; [24]),HR change from control (Canis familiaris [3]),Change from Control (LV dp/dt) (Canis familiaris [4]),HR change from control (Canis familiaris [5]),MABP change from control (Canis familiaris [6]),HR change from control (Canis familiaris [7]),HR change from control (Canis familiaris [8]),MABP change from control (Canis familiaris [9]),HR change from control (Canis familiaris [10]),MABP % change from control (Canis familiaris [11]),Change from Control (LV dp/dt) (Canis familiaris [12]),Change from Control (LV dp/dt) (Canis familiaris [13]),Change from Control (LV dp/dt) (Canis familiaris [14]),MABP change from control (Canis familiaris [15]),further results
Cc1nc(O)c(C#N)c(C)c1-c1ccc(-n2ccnc2)cc1,-49%,21%,2%,160%,15%,-35%,16%,1%,0%,26%,-6,137%,135%,86%,-17.5%,–
Cc1c(-c2ccc(-n3ccnc3)cc2)cnc(O)c1C#N,-2.5%,2.5%,2%,54%,4.5%,9.7%,7.5%,-0.5%,1.5%,19.5%,4.7,21%,125.5%,12%,5.5%,–
Cc1nc(O)ccc1-c1ccc(-n2ccnc2)cc1,-19.5%,36%,9%,121%,17%,-20%,26%,3%,-2.5%,29%,-2,109%,122%,85%,-9.5%,–
Cc1nc(O)c(C#N)cc1-c1ccc(-n2ccnc2)cc1,–,50.3%,14%,–,34.7%,–,–,4.5%,0.75%,–,-2.2,154%,–,122.7%,-9.7%,Change from Control (LV dp/dt) (Canis familiaris [2]): 4.5%; Increase contractility (Canis familiaris [16]): 35%; Increase contractility (Canis familiaris [17]): 10%; HR change from control (Canis familiaris [18]): 3%; MABP change from control (Canis familiaris [19]): 1.7%; Increase contractility (Canis familiaris [20]): 75%; HR change from control (Canis familiaris [21]): 1%; MABP (Canis familiaris [22]): -1
Cc1nc(O)c(N)cc1-c1ccc(-n2ccnc2)cc1,-27.5%,24.5%,12%,125.5%,18%,-17.5%,21.5%,-1.5%,0.5%,22%,1,134.5%,105.5%,80.5%,-5%,–
Cc1c(-c2ccc(-n3ccnc3)cc2)cc(C#N)c(=O)n1C,0.5%,8%,0%,18%,3%,1.5%,2%,1%,2%,3%,1,16%,39%,10%,2%,–
Cc1[nH]c(=O)c(C#N)cc1-c1ccncc1 [MILRINONE],-36.9%,30.5%,13.5%,142.5%,27%,-19.9%,39.2%,3%,-2%,48.5%,-8,113%,148.5%,77.5%,-13%,Increase contractility (Canis familiaris [23]): 45%
